Columns and labels:
HepG2 [1] = assay: Cytotoxicity in human HepG2 cells assessed as reduction in cell viability incubated for 48 hrs by MTT assay; assay type: functional, cell-based; conditions: HepG2, 48 h
Summary of the method: (§1)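 HepG2 and HL60 (ATCC) grown in DMEM with 10% FBS, 2 mM L-glutamine, penicillin/streptomycin, amphotericin B at 37 °C, 5% CO2. Samples dissolved in DMSO, diluted thousandfold in assay. Cells seeded in serum-free medium, treated with serial concentrations 48 h; MTT 4 h, formazan dissolved in acidified isopropanol, A570. Triplicates averaged; viability relative to untreated/vehicle control.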

HL-60 = assay: Cytotoxicity in human HL60 cells assessed as reduction in cell viability incubated for 48 hrs by MTT assay; assay type: functional, cell-based; conditions: HL-60, 48 h; summary of the method: as §1
HL-60(TB) = assay: Growth inhibition of human HL-60(TB) cells assessed as cell growth at 10 uM after 48 hrs by sulforhodamine B assay; assay type: functional; conditions: HL-60, 48 h, read-out: Activity
Summary of the method: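 Screened by the NCI in its 60-cell-line panel covering nine cancer types, including leukemia. Compounds were added at a single concentration, and the cultures were incubated for 48 h. Results are reported as percent growth inhibition.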

K562 = assay: Growth inhibition of human K562 cells assessed as cell growth at 10 uM after 48 hrs by sulforhodamine B assay; assay type: functional; conditions: K562, 48 h, read-out: Activity
Summary of the method: (§2)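 NCI 60-cell-line panel screen (nine cancer types). Compounds added at single concentration 10^-5 M, cultures incubated 48 h; growth inhibition percentages reported.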

SR = assay: Growth inhibition of human SR cells assessed as cell growth at 10 uM after 48 hrs by sulforhodamine B assay; assay type: functional; conditions: read-out: Activity
Summary of the method: (§3)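 NCI 60-cell-line panel from nine tumour types (leukaemia, lung, colon, CNS, melanoma, ovarian, renal, prostate, breast). Each compound was added at one single concentration, and cultures were incubated for 48 h. Results are reported as percent growth inhibition.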

NCI-H522 = assay: Growth inhibition of human NCI-H522 cells assessed as cell growth at 10 uM after 48 hrs by sulforhodamine B assay; assay type: functional; conditions: NCI-H522, 48 h, read-out: Activity; summary of the method: as §2
HCC 2998 = assay: Growth inhibition of human HCC2998 cells assessed as cell growth at 10 uM after 48 hrs by sulforhodamine B assay; assay type: functional; conditions: HCC 2998, 48 h, read-out: Activity; summary of the method: as §2
HCT-116 = assay: Growth inhibition of human HCT116 cells assessed as cell growth at 10 uM after 48 hrs by sulforhodamine B assay; assay type: functional; conditions: HCT-116, 48 h, read-out: Activity; summary of the method: as §2
HCT-15 = assay: Growth inhibition of human HCT15 cells assessed as cell growth at 10 uM after 48 hrs by sulforhodamine B assay; assay type: functional; conditions: HCT-15, 48 h, read-out: Activity; summary of the method: as §2
SF-295 = assay: Growth inhibition of human SF295 cells assessed as cell growth at 10 uM after 48 hrs by sulforhodamine B assay; assay type: functional; conditions: SF-295, 48 h, read-out: Activity; summary of the method: as §2
SF-539 = assay: Growth inhibition of human SF539 cells assessed as cell growth at 10 uM after 48 hrs by sulforhodamine B assay; assay type: functional; conditions: SF-539, 48 h, read-out: Activity; summary of the method: as §2
SK-MEL-2 = assay: Growth inhibition of human SK-MEL-2 cells assessed as cell growth at 10 uM after 48 hrs by sulforhodamine B assay; assay type: functional; conditions: SK-MEL-2, 48 h, read-out: Activity; summary of the method: as §2
SK-MEL-28 = assay: Growth inhibition of human SK-MEL-28 cells assessed as cell growth at 10 uM after 48 hrs by sulforhodamine B assay; assay type: functional; conditions: SK-MEL-28, 48 h, read-out: Activity; summary of the method: as §2
SK-MEL-5 = assay: Growth inhibition of human SK-MEL-5 cells assessed as cell growth at 10 uM after 48 hrs by sulforhodamine B assay; assay type: functional; conditions: SK-MEL-5, 48 h, read-out: Activity; summary of the method: as §2
UACC-257 = assay: Growth inhibition of human UACC257 cells assessed as cell growth at 10 uM after 48 hrs by sulforhodamine B assay; assay type: functional; conditions: UACC-257, 48 h, read-out: Activity; summary of the method: as §3
UACC-62 = assay: Growth inhibition of human UACC62 cells assessed as cell growth at 10 uM after 48 hrs by sulforhodamine B assay; assay type: functional; conditions: UACC-62, 48 h, read-out: Activity; summary of the method: as §3
OVCAR-3 = assay: Growth inhibition of human OVCAR3 cells assessed as cell growth at 10 uM after 48 hrs by sulforhodamine B assay; assay type: functional; conditions: OVCAR-3, 48 h, read-out: Activity; summary of the method: as §2
OVCAR-8 = assay: Growth inhibition of human OVCAR8 cells assessed as cell growth at 10 uM after 48 hrs by sulforhodamine B assay; assay type: functional; conditions: OVCAR-8, 48 h, read-out: Activity; summary of the method: as §2
SK-OV-3 = assay: Growth inhibition of human SKOV3 cells assessed as cell growth at 10 uM after 48 hrs by sulforhodamine B assay; assay type: functional; conditions: SK-OV-3, 48 h, read-out: Activity; summary of the method: as §2
A498 = assay: Growth inhibition of human A498 cells assessed as cell growth at 10 uM after 48 hrs by sulforhodamine B assay; assay type: functional; conditions: A498, 48 h, read-out: Activity; summary of the method: as §2
CAKI-1 = assay: Growth inhibition of human CAKI-1 cells assessed as cell growth at 10 uM after 48 hrs by sulforhodamine B assay; assay type: functional; conditions: CAKI-1, 48 h, read-out: Activity; summary of the method: as §2
SN12C = assay: Growth inhibition of human SN12C cells assessed as cell growth at 10 uM after 48 hrs by sulforhodamine B assay; assay type: functional; conditions: read-out: Activity; summary of the method: as §3
TK-10 = assay: Growth inhibition of human TK10 cells assessed as cell growth at 10 uM after 48 hrs by sulforhodamine B assay; assay type: functional; conditions: TK-10, 48 h, read-out: Activity; summary of the method: as §3
UO-31 = assay: Growth inhibition of human UO31 cells assessed as cell growth at 10 uM after 48 hrs by sulforhodamine B assay; assay type: functional; conditions: UO-31, 48 h, read-out: Activity; summary of the method: as §3
PC-3 = assay: Growth inhibition of human PC3 cells assessed as cell growth at 10 uM after 48 hrs by sulforhodamine B assay; assay type: functional; conditions: PC-3, 48 h, read-out: Activity; summary of the method: as §2
BT-549 = assay: Growth inhibition of human BT549 cells assessed as cell growth at 10 uM after 48 hrs by sulforhodamine B assay; assay type: functional; conditions: BT-549, 48 h, read-out: Activity; summary of the method: as §2
MDA-MB-468 = assay: Growth inhibition of human MDA-MB-468 cells assessed as cell growth at 10 uM after 48 hrs by sulforhodamine B assay; assay type: functional; conditions: MDA-MB-468, 48 h, read-out: Activity; summary of the method: as §2
HepG2 [2] = assay: Induction of apoptosis in human HepG2 cells at cytotoxic IC50 by propidium iodide staining based flow cytometry (reference value: 1.2%); assay type: functional
HepG2 [3] = assay: Induction of cell cycle arrest in human HepG2 cells assessed as accumulation at G2 phase at cytotoxic IC50 by propidium iodide staining based flow cytometry (reference value: 7.2%); assay type: functional
HepG2 [4] = assay: Induction of cell cycle arrest in human HepG2 cells assessed as accumulation at S phase at cytotoxic IC50 by propidium iodide staining based flow cytometry (reference value: 25.2%); assay type: functional
HepG2 [5] = assay: Inhibition of beta tubulin polymerisation in human HepG2 cells incubated for 2 hrs using TMB substrate by ELISA relative to untreated control; assay type: cell-based; design: concentration or dose not given beside the values; conditions: dose or concentration not given here
[6] = Inhibition of beta tubulin polymerisation in human HepG2 cells incubated for 2 hrs using TMB substrate by ELISA; assay type: cell-based; conditions: HepG2, 2 h

Compound	IC50 (HepG2 [1]) [nM]	IC50 (HL-60) [nM]	growth at 10 µM (HL-60(TB)) [%]	growth at 10 µM (K562) [%]	growth at 10 µM (SR) [%]	growth at 10 µM (NCI-H522) [%]	growth at 10 µM (HCC 2998) [%]	growth at 10 µM (HCT-116) [%]	growth at 10 µM (HCT-15) [%]	growth at 10 µM (SF-295) [%]	growth at 10 µM (SF-539) [%]	growth at 10 µM (SK-MEL-2) [%]	growth at 10 µM (SK-MEL-28) [%]	growth at 10 µM (SK-MEL-5) [%]	growth at 10 µM (UACC-257) [%]	growth at 10 µM (UACC-62) [%]	growth at 10 µM (OVCAR-3) [%]	growth at 10 µM (OVCAR-8) [%]	growth at 10 µM (SK-OV-3) [%]	growth at 10 µM (A498) [%]	also measured
CCOc1ccc(-n2nc(C(=O)NCc3cc(F)cc(F)c3)nc2-c2cc(OC)c(OC)c(OC)c2)cc1	1410	950	61.4	62	64	50.9	84	49.7	61	65.2	70.7	65.5	65.3	50.1	50.5	57.9	71.2	75	76	64.4	growth at 10 µM (CAKI-1): 44.4%; growth at 10 µM (SN12C): 67.8%; growth at 10 µM (TK-10): 79.9%; growth at 10 µM (UO-31): 25.8%; growth at 10 µM (PC-3): 40.2%; growth at 10 µM (BT-549): 68.7%; growth at 10 µM (MDA-MB-468): 73.6%; Activity (HepG2 [2]): 16.7%; Activity (HepG2 [3]): 21.6%; Activity (HepG2 [4]): 26.3%; inhibition (HepG2 [5]): 71.8%; IC50 [6]: 1400 nM
COc1cccc(-n2nc(C(=O)Nc3ccccc3)nc2-c2cc(OC)c(OC)c(OC)c2)c1	6530	> 100000	121	121	93.9	65.5	87.3	91.3	88	91.9	93.6	98	96.6	93.8	103	95.3	99.9	101	102	100	growth at 10 µM (CAKI-1): 73.6%; growth at 10 µM (SN12C): 100%; growth at 10 µM (TK-10): 53.2%; growth at 10 µM (UO-31): 61.6%; growth at 10 µM (PC-3): 90%; growth at 10 µM (BT-549): 87.4%; growth at 10 µM (MDA-MB-468): 84.5%; inhibition (HepG2 [5]): 62.3%; IC50 [6]: 6500 nM
CCOc1ccc(-n2nc(C(=O)NCc3ccccc3OC)nc2-c2cc(OC)c(OC)c(OC)c2)cc1	620	600	19.1	22.1	35.9	35.7	57.5	25.3	29	34.8	49.2	41.5	36.6	-1.22	62.7	37	49.4	43.7	67.1	30	growth at 10 µM (CAKI-1): 25.9%; growth at 10 µM (SN12C): 39.7%; growth at 10 µM (TK-10): 46.5%; growth at 10 µM (UO-31): -2.66%; growth at 10 µM (PC-3): 24.6%; growth at 10 µM (BT-549): 33.9%; growth at 10 µM (MDA-MB-468): 72.4%; inhibition (HepG2 [5]): 85.6%; IC50 [6]: 600 nM
